The record followed here is ChEMBL document CHEMBL4513216, “Probing the Open Global Health Chemical Diversity Library for Multistage-Active Starting Points for Next-Generation Antimalarials” (ACS Infect Dis, 2020).

SMILES strings stand for the structures.

The data set is described as follows: Toxicity liver stage against HepG2, at 10uM. It is filed as cell-based. On the set-up: test concentration 10 uM, cell line HepG2-A16-CD81EGFP. As to conditions: human, HepG2-A16-CD81EGFP cells; read-out: INHIBITION
Summed up: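 Uninfected HepG2-A16-CD81EGFP cells, 3 × 10^3 per well, 1536-well, plated on prespotted compound at 10 μM final, parasite-free screening media added to match infected plates; puromycin 10 μM positive, DMSO 0.5% negative; run in parallel with 48 h PbLuc assay at 37 °C, 5% CO2; viability by CellTiter-Glo luminescence, normalized to controls.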
Consider `N#Cc1cccc(CN2C[C@@H](F)[C@@H](OCc3nc4ccccc4[nH]3)C2)c1`, for which the cytotoxicity at 10 µM is 6%. For the compound `O=C(NC[C@H]1OC[C@@H](NC2COC2)[C@@H]1O)C1CCCC1`, the cytotoxicity at 10 µM was -3.11%. The figure for `Cn1cc(CN2C[C@@H](F)[C@@H](OCc3nc4cnccc4[nH]3)C2)cn1` is 6.88%; for `COc1ccc(OC)c(NC(=O)c2c(C)cn(C)c2CC(=O)O)c1` it is -1.52%. Take `COC1CN(C(=O)C2CC2)CCC(=O)N(C)c2ccccc21` (centres undefined): the cytotoxicity at 10 µM is -8.67%.

As for `COCC(=O)N(Cc1ccc2[nH]ccc2c1)C1CC1`, the cytotoxicity at 10 µM is -2.46%. For the compound `Cn1cc(CN2C[C@@H](N3CCCC3=O)[C@H]3OCCC[C@H]32)cn1`, the cytotoxicity at 10 µM was found to be 8.92%. With `CCS(=O)(=O)N1CCc2nnc(CN(C)C(C)C)n2CC1`, the cytotoxicity at 10 µM turned out to be 0.872%.

As for `CC(C)CN1C(=O)CO[C@@H]2CN(C(=O)N(C)C)C[C@H]21`, the cytotoxicity at 10 µM worked out at 0.657%.

For `CC(C)CN1C(=O)CO[C@@H]2CN(C(=O)N3CCOCC3)C[C@H]21`, the cytotoxicity at 10 µM was -1.68%. In the case of `Cc1cccc(CN2CCCC3(CCN(c4cccnc4)C3=O)C2)n1` (centres undefined), the cytotoxicity at 10 µM is -1.34%. As to `COCC(=O)N1CC[C@@H]2CN(Cc3ccccc3)S(=O)(=O)[C@@H]2CC1`, the cytotoxicity at 10 µM was -0.733%.

Turning to `OCc1nnn2c1CN(Cc1cccnc1)CCC2`, the cytotoxicity at 10 µM is 10.1%. Consider `CCC1=N[C@@]2(CC[C@@H]3CN(CC(=O)N(C)C)C[C@@H]32)C(=O)N1CC(C)C`, for which the cytotoxicity at 10 µM was found to be 8.18%. Regarding `COc1ncccc1CN1C[C@@H]2COC[C@]2(CNC(=O)c2ccno2)C1`, the cytotoxicity at 10 µM was 8.07%. For the compound `O=c1c2ccccc2nc2n1CCN(Cc1cccs1)CC2`, the cytotoxicity at 10 µM stood at 2.39%. As for `CCN(Cc1ccc(CN(C)C)cc1)C(=O)c1ccncc1O`, the cytotoxicity at 10 µM is -7.19%.

`N#Cc1ccc(CNCCc2cc(F)cc3c2OCOC3)cc1`: the cytotoxicity at 10 µM turned out to be 6.58%.

With `CC(=O)c1cccc(OCCCC(=O)N(C)C2CCN(C)CC2)c1`, the cytotoxicity at 10 µM turned out to be 3.07%.

For `OCCN1CCN(CC2(O)CCCCC2)CC1`, the cytotoxicity at 10 µM is 3.66%. `CN1CCC(CNC(=O)NCc2ccc(N(C)C)cc2)CC1`: the cytotoxicity at 10 µM is -1.42%. `CCN(CC)S(=O)(=O)c1cc(NC(=O)CCc2cscn2)ccc1C`: the cytotoxicity at 10 µM was -0.25%. Turning to `CC(=O)N1CCCN(CCCSc2ccccc2Cl)CC1`, the cytotoxicity at 10 µM is 0.269%. As for `CNS(=O)(=O)CC(=O)NCc1cc2c(s1)CCCCC2`, the cytotoxicity at 10 µM came to 2.42%. The figure for `CCc1noc(C(C)Sc2nnc(C3CC3)n2CC(N)=O)n1` (centres undefined) is -148%. For `Cn1c(CN2CCC(N3CCNC3=O)CC2)cc(=O)n(C)c1=O`, the cytotoxicity at 10 µM was -2.03%. Take `O=c1n(CCNCc2cccc3ccccc23)nc2ccccn12`: the cytotoxicity at 10 µM was found to be 0.551%. With `COCCn1cc(C(=O)N2CCCC2c2cc(C)on2)c2ccccc21` (centres undefined) the figure was 6.35%; with `O=C(NC1CCN(c2cccc(C(F)(F)F)n2)CC1)C1CC1`, -0.432%. With `N#CCCCn1nnc(C2(NC(=O)c3ccccc3)CCCC2)n1`, the cytotoxicity at 10 µM was 13.6%. Regarding `CC(C)CS(=O)(=O)CC(=O)N1CCCC1c1noc(C2CC2)n1` (centres undefined), the cytotoxicity at 10 µM stood at 13.4%.

`Cc1ccc(-n2nnc(CC(=O)N3CCN(C4CC4)CC3)c2C)cc1`: the cytotoxicity at 10 µM is -8.06%. For the compound `COc1ccc(-n2ccc(C(=O)N(C)C(C)C3(C)CC3)n2)cc1` (centres undefined), the cytotoxicity at 10 µM was -2.41%. Consider `CN(CC(=O)N(CCC#N)c1ccccc1)C1CCc2ccccc21` (centres undefined), for which the cytotoxicity at 10 µM was 3.15%. As for `O=C1C(NCc2cccc(O)c2)CCN1Cc1ccccc1` (centres undefined), the cytotoxicity at 10 µM was -0.539%. `CN(C(=O)CN1CCc2nn(C)c(=O)cc2C1)c1nccs1`: the cytotoxicity at 10 µM turned out to be 10.4%. Consider `Clc1ccccc1C1CN(CCc2ccncc2)CCO1` (centres undefined), for which the cytotoxicity at 10 µM is 3.61%. For `COc1ccc(CC(=O)NC(CC(=O)O)c2ccc(F)cc2)cc1OC` (centres undefined), the cytotoxicity at 10 µM turned out to be 0.902%. Consider `CCc1nc(CCNC(=O)Nc2cc(C(N)=O)sc2C)cs1`, for which the cytotoxicity at 10 µM is 24.6%.

With `CN(CCCNc1cc(N2CCCC2CO)ncn1)S(C)(=O)=O` (centres undefined), the cytotoxicity at 10 µM was -10.2%. With `CCO[C@@H]1CCN(C(=O)c2ccc[nH]2)[C@@H]1Cc1cnn(C)c1` the figure was 1.44%; with `OC1(Cn2ccnc2)CCN(C[C@]2(O)CCCN3CCCC[C@@H]32)CC1`, 0.805%; with `CC(C)CCN1CC2(CCN(C(=O)C3(C)CC3)CC2)OC1=O`, 1.84%.

Consider `Cc1nc(C)c(Cc2nc(C3CC3)n[nH]2)c(=O)[nH]1`, for which the cytotoxicity at 10 µM was 2.39%. With `Cc1ccc(-n2cc(CN3CCN(C)[C@@H]4CS(=O)(=O)C[C@@H]43)cn2)cc1` the figure was -8.67%.

For the compound `NC(=O)CCn1cc(CNCCCc2csc(N)n2)c2ccccc21`, the cytotoxicity at 10 µM was 3.1%.

With `COCCn1c(=O)n(Cc2ccccc2C)c2cc(C(=O)O)ccc21`, the cytotoxicity at 10 µM was -1.79%. The figure for `CCc1c(O)nc(SCC(=O)N(CC)CC)n(C(C)CC)c1=O` (centres undefined) is -6.65%; for `CNS(=O)(=O)c1ccc(CN(C)Cc2nc3ccc(F)cc3[nH]2)cc1` it is 17.2%; for `C=C(C)COc1cccc(CNCCc2c[nH]cn2)c1` it is 8.95%. In the case of `Cc1c(C(=O)N[C@H]2CN(CCS(C)(=O)=O)C[C@@H]2C2CC2)cnn1C`, the cytotoxicity at 10 µM was 7.02%. For the compound `Cc1nc(C(C)NC(=O)c2cn(C/C=C/c3ccccc3)nn2)n[nH]1` (centres undefined), the cytotoxicity at 10 µM is 10.7%. For `Cn1ccn2ncc(C(=O)NCc3cccnc3N3CCCC(O)C3)c12` (centres undefined), the cytotoxicity at 10 µM is -8.01%. With `Cc1ncc(S(C)(=O)=O)c(N(C)CCCc2cnn(C)c2)n1` the figure was -1.07%; with `COCCn1cnnc1CCNc1cc(C)nc2ccnn12`, -1.42%; with `CN(CCCc1cnn(C)c1)C(=O)C1CCOC1` (centres undefined), -13.4%.

As for `CC(C(=O)Nc1ccc(N2CCCCC2)nc1)n1cncn1` (centres undefined), the cytotoxicity at 10 µM is -31.2%. With `Cc1cc(C)n(CC2CN(Cc3cnc(C)s3)CCO2)n1` (centres undefined) the figure was -19.7%; with `Cc1cccc(NC2CCN(C(=O)Nc3ccccn3)CC2)n1`, -7.92%. With `CCc1nc(C)c(C(=O)NCCNc2ncccn2)s1` the figure was -2.16%; with `Cc1ccc(-c2cc(CNC(=O)N3CCC(CO)CC3)on2)cc1`, -7.69%.

For the compound `Cc1cnn(C2CCCN(C(=O)c3cnc4ccccc4n3)C2)c1` (centres undefined), the cytotoxicity at 10 µM was -10.7%. Regarding `O=C(NCCNc1ncccn1)N1CCSCC1`, the cytotoxicity at 10 µM was -8.26%.

`Cn1ccnc1NC[C@@H]1CCC[C@@H]2CN(Cc3nccs3)C[C@@H]21`: the cytotoxicity at 10 µM is 14%. With `CS(=O)(=O)N1C[C@@H](Oc2ccccn2)[C@H]2OCCC[C@H]21` the figure was 7.78%. Take `Cc1nnc(N2C[C@@H]3CCCO[C@@H]3[C@H](N3CCCC3=O)C2)s1`: the cytotoxicity at 10 µM was 17.4%. With `CCOCC1CN(S(=O)(=O)N(C)C)Cc2cnn(CC)c21` (centres undefined) the figure was 2.26%; with `Cc1ccc2nc(C3CCN(CC4CC4)CC3)nn2c1`, 0.806%. For the compound `O=C(NC[C@]12COC[C@H]1CN(Cc1cccnc1)C2)c1ccno1`, the cytotoxicity at 10 µM was found to be 4.35%.
